Screens from PubChem BioAssay.
An excerpt weighted towards active compounds, which were near 3.5% of everything screened.
PAFAH2 FP inh: PAFAH2 (human) inhibition | inhibition, % at 3.39 µM | recombinant PAFAH2, FP-rhodamine activity probe, fluorescence polarization | 340,000 compounds, 0.99% hits;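 active means inhibition above the mean over all tested compounds plus 3 SD, cut at about 30% in these data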;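 further: inhibitors block probe labeling of enzyme so polarization drops; 0% = enzyme with DMSO and 100% = wells lacking PAFAH2 protein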
pPAFAH FP inh: pPAFAH (human) enzyme inhibition; Q13093; recombinant pPAFAH, FP-rhodamine probe fluorescence polarization; inhibition, % at 3.39 µM; 330,000 compounds, 1.5% hits; AID 463082;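 active means inhibition above the mean inhibition across the screen plus 3 SD, cut at about 25% in these data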;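 further: inhibitors block binding of the rhodamine activity-based probe so polarization drops; 0% = enzyme with DMSO and 100% = wells lacking pPAFAH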
PREPL inh: human PREPL enzyme inhibition | recombinant PREPL, fluorescence polarization activity-based probe | inhibition, % at 5.96 µM | 320,000 compounds, 0.68% hits | AID 2751;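 further: 0% = enzyme with DMSO and 100% = wells lacking enzyme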
Target sequence (Q4J6C6 whole entry, looked up): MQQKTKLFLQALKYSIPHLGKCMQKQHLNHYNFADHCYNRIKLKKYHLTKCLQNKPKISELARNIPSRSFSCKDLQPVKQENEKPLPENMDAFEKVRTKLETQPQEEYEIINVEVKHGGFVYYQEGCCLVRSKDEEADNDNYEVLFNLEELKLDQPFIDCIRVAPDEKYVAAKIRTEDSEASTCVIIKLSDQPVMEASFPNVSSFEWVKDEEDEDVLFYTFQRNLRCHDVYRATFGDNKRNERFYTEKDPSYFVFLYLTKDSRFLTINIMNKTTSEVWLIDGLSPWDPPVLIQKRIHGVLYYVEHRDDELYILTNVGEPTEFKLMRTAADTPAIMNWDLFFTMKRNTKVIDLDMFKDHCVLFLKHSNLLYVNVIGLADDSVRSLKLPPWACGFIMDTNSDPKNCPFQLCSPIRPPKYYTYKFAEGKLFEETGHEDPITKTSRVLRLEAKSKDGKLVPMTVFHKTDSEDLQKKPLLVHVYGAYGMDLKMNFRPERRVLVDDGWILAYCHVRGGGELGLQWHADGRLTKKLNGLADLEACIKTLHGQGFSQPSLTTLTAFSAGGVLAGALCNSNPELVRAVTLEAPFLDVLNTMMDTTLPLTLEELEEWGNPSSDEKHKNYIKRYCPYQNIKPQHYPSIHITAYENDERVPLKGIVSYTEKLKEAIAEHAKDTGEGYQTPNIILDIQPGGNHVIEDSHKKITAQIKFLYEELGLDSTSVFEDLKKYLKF
PAFAH1B3 inh: inhibitors of human PAFAH1B3. Q15102. recombinant PAFAH1B3, FP-rhodamine probe, fluorescence polarization. inhibition, % at 3.39 µM. 340,000 compounds, 0.28% hits. AID 492972;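 active means inhibition above the screen-wide average of all tested compounds plus 3 SD, cut at about 25% in these data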;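 further: 0% = enzyme with DMSO only and 100% = wells lacking PAFAH1B3 protein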
Apaf-1 inh: inhibitors of human Apaf-1 apoptosome; inhibition, % at 20 µM; 330,000 compounds, 0.71% hits; O14727; reconstituted apoptosome caspase-3 activity, DEVD-Rh110 fluorescence; active means inhibition of at least 40% at 20 µM;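 further: plate controls were DMSO wells for no effect and DEVD-CHO caspase inhibitor wells for full effect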
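System: reconstituted apoptosome with Apaf-1, cytochrome c, caspase-9, procaspase-3, dATP; Signal: Rh110 fluorescence intensity; Schedule: 30 min compound preincubation, 50 min activation, room temperature; Reagent: cytochrome c trigger plus (Z-DEVD)2-Rh110 caspase-3 substrate.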
PAFAH1B2 inh: PAFAH1B2 (human) inhibition. AID 492953. 340,000 compounds, 1.2% hits. P68402. recombinant PAFAH1B2, FP-rhodamine activity probe, fluorescence polarization. inhibition, % at 3.39 µM;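 active means inhibition above the mean of all tested compounds plus 3 SD, cut at about 24% in these data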;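 further: 0% = enzyme with DMSO and 100% = wells lacking PAFAH1B2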
PREPL inh cf: human PREPL inhibition, confirmation | recombinant PREPL, fluorescence polarization activity probe | inhibition, % at 5.96 µM | 2,000 compounds, 67% hits | shares compounds with PREPL inh;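 further: 0% = protein with DMSO and 100% = wells lacking protein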
* hit, by the source's call; / = not tested or not shown; ! = a repeat was not active. Unless noted, no stated cut-off is given here; in the data, active means inhibition above about 43%; inactive means the rest.

SMILES | PAFAH2 FP inh | pPAFAH FP inh | PREPL inh | PAFAH1B3 inh | Apaf-1 inh | PAFAH1B2 inh | PREPL inh cf
Cc1ccccc1NC(=O)CC1SC(=O)N(c2ccccc2)C1=O (centres undefined) | 5 | 8 | 7 | 2 | -4 | -1 | /
C[C@H](/C=C/[C@@]1(O)[C@H](C)C[C@H](O)CC1(C)C)O[C@@H]1O[C@H](CO)[C@@H](O)[C@H](O)[C@H]1O | 2 | 2 | 4 | -2 | -8 | 2 | /
CC1CCN(c2c(NCC3CCC(C(=O)NCc4ccccc4Cl)CC3)c(=O)c2=O)CC1 (centres undefined) | 8 | 5 | 23 | -5 | 11 | 9 | /
CC(C(=O)Nc1ccc(O)cc1)c1cccc(C(=O)c2ccccc2)c1 (centres undefined) | / | 11 | 24 | / | -3 | / | /
O=C(CCn1c(=O)oc2ccccc21)N1CCN(c2ccccc2F)CC1 | 4 | 1 | 62* | 6 | 5 | 2 | 8
CCOC(=O)N1CCN(S(=O)(=O)c2ccc(C(=O)N(CCN(C)C)c3nc4ccc(CC)cc4s3)cc2)CC1 | 8 | 6 | 5 | 3 | 4 | -3 | /
COc1ccc(CC(=O)N2CCN(S(=O)(=O)c3cc(Cl)ccc3Cl)CC2)cc1 | 0 | 1 | 79* | 2 | 1 | -2 | 18
CSc1cc(-c2ccco2)oc1C(=O)c1ccco1 | 9 | 14 | 3 | 3 | 15 | 2 | /
CN(C)c1ccc(NC(=O)CSc2nc3ccccc3c(=O)n2C2CCCCC2)cc1 | 1 | 34* | 8 | 12 | 13 | 4 | /
Cc1cc(N2CCN(C)CC2)nc2ccc(NC(=S)N3CCN(c4cccc(Cl)c4)CC3)cc12 | -1 | 5 | 47* | 3 | 22 | 5 | 33
O=C(O)c1ccc(Cl)c(NC(=O)C2CCCN2S(=O)(=O)c2cccc3nsnc23)c1 (centres undefined) | 1 | -2 | 69* | 5 | -8 | 1 | 0
CCc1cc(=O)[nH]c(-n2[nH]c(-c3ccccc3)cc2=O)n1 | 21 | 8 | 57* | 7 | 1 | 6 | 2
COc1ccc(CC2(CO)CCN(S(=O)(=O)c3cccc4cccnc34)CC2)cc1 | 0 | 7 | 51* | 5 | 6 | 0 | 42
Cc1ccc(C)c(S(=O)(=O)N2CCN(C(=O)CCCc3c[nH]c4ccccc34)CC2)c1 | 10 | 9 | 47* | 3 | 20 | 3 | 35
Cc1ccc2c(c1)c1c3n2CCN(CC(O)CNC(C)C)C3CCC1 (centres undefined) | 4 | -4 | 44* | 10 | 2 | 1 | 31
O=C(CN1C(=O)C2CC=CCC2C1=O)N1CCN(c2ccc([N+](=O)[O-])cc2)CC1 (centres undefined) | 0 | 6 | 48* | 3 | -21 | 2 | 32
CNC(=S)N1N=C(c2ccc(Br)cc2)CC1c1ccc(N(C)C)cc1 (centres undefined) | -3 | -8 | 48* | 3 | 8 | 6 | 50*
CCOc1cc(/C=C2/SC(=S)NC2=O)ccc1OC(=O)c1ccco1 | -7 | -29 | 66* | -20 | 18 | -7 | 67*
COc1ccc2c(c1)CCc1cc(C(=O)N3CCN(c4ccc(N5CCOCC5)nn4)CC3)sc1-2 | 12 | 19 | 53* | 6 | 36 | 3 | 56*
O=C(Cc1ccc(Br)cc1)c1ccc(O)cc1O | -3 | 4 | 6 | 4 | -5 | 82* | /
Cc1ccc(C(=O)Nc2ccc(Br)cc2)cc1S(=O)(=O)Nc1ccccn1 | -7 | -22 | 43* | -20 | 9 | -6 | 37
O=c1[nH]ncc(N2CCCCCC2)c1Cl | 4 | -2 | 4 | -1 | -3 | 3 | /
O=C(Nc1ccccc1Cl)Nc1ccnn1C1CCN(C(=O)CCN2CCCO2)CC1 | 7 | 2 | 7 | 0 | 11 | 3 | /
O=C(NCCCn1ccnc1)c1noc2c1CCCC2 | 2 | 0 | 14 | 0 | -20 | 4 | /
Cc1ccc(CCNC(=O)c2nn(C)c3c2CS(=O)(=O)c2ccccc2-3)cc1 | 0 | 2 | 6 | 0 | -2 | 4 | /
SMILES | PAFAH2 FP inh | pPAFAH FP inh | PREPL inh | PAFAH1B3 inh | Apaf-1 inh | PAFAH1B2 inh | PREPL inh cf
Cc1ccc(-c2[nH]c3ccccc3c2SCCN)cc1 | -3 | -1 | 57* | 3 | 1 | -1 | 41
CCC1=NC(c2ccc(Br)cc2)N(O)C1(C)C (centres undefined) | 2 | 0 | 14 | 7 | -6 | 5 | /
CC(C)N=c1cc2n(-c3ccc(Cl)cc3)c3ccccc3nc-2cc1Nc1ccc(Cl)cc1 | 2 | 17 | 45* | 10 | 68* | -2 | 48*
O=C(CSc1ccccc1F)Nc1ccc(N2CCOCC2)cc1 | -5 | -7 | 55* | 11 | 10 | 6 | 52*
CCN1/C(=C/c2cccc[n+]2C)Sc2ccc(OC)cc21 | 1 | -2 | 48* | 0 | 0 | 2 | 46*
COc1cccc(NC(=O)CCC(=O)N2CC(C)Oc3ccc(C)cc32)c1 (centres undefined) | -6 | 3 | 14 | 4 | 9 | 3 | /
CC(C)(C)c1ccc(/C=N/OCC(=O)NCc2ccccc2)cc1 | 5 | 5 | 11 | -3 | 10 | 23 | /
COc1ccc(NC(=S)N2CCN(c3ccc([N+](=O)[O-])cc3)CC2)cc1OC | -4 | 2 | 47* | -2 | 12 | 0 | 49*
O=C(C[C@H]1C/C=C\C[C@@H](Cc2ccc(F)cc2)C(=O)OC[C@@H](Cc2c[nH]c3ccccc23)NC1=O)NCCO | 5 | 20 | 45* | 3 | 14 | 14 | 35
CC(=O)NC(Cc1cccc(F)c1)C(=O)NC1CCN(C(=O)Nc2ccccc2)CC1 (centres undefined) | 7 | 1 | -3 | 4 | 1 | 3 | /
Cc1[nH]c2ccccc2c1/C=C/c1nc2ccccc2c(=O)n1CCO | 7 | 17 | 29 | 10 | 3 | 5 | /
